From the array DNA melting data of Ke et al. (doi:10.1101/2024.01.08.574731)

Experiments:
[1] = folding enthalpy; higher = less favourable; fluorescence melt of hairpins on a sequencing array, two-state fit; details: sodium 0.088 M
Procedure, shortened: (§1)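 Bootstrapped two-state fits yielded melting temperature and folding enthalpy for library hairpins. Cy3 fluorescence, with annealed Cy3 and quencher oligos, was imaged on a sequenced MiSeq flow cell in 50 mM Na-HEPES pH 8.0, 25 mM NaCl in 2.5 °C steps up to 60 °C, and normalised to pre-quench Cy3 and to control constructs. Four replicates were combined by inverse variance, and fitted temperatures were raised by 9.35 °C to match UV melts.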

[2] = melting temperature; fluorescence melt of hairpins on a sequencing array, two-state fit, raised by 9.35 °C to match UV melts; details: sodium 0.088 M
Procedure, shortened: as §1

Row | Sequence | folding enthalpy [1] [kcal/mol] | Tm [2] [°C]
1 | GATATCGAAAGATATC ((((((....)))))) | -41 | 53.6
2 | GATATCGGAAACGGTATC ((((.((....)).)))) | -29.8 | 44
3 | GATATGAAAATATC (((((....))))) | -15.7 | 35.7
4 | GATATTGGAAACAGTATC ((((.((....)).)))) | -12.2 | 34.3
5 | GATCAAAAAGTTGATC ((((((....)))))) | -14.1 | 33
6 | GATCAAAAATTGATC ((((((...)))))) | -29.7 | 37
7 | GATCAAAACATTGATC ((((((....)))))) | -31.7 | 42.3
8 | GATCAAAAGTTGATC ((((((...)))))) | -26.1 | 39.5
9 | GATCAAAAGTTTGATC ((((((....)))))) | -27.7 | 42.4
10 | GATCAAACATTGATC ((((((...)))))) | -31.4 | 41.2
11 | GATCAAAGATTGATC ((((((...)))))) | -27.5 | 36.1
12 | GATCAAAGATTTGATC ((((((....)))))) | -31.8 | 43.6
13 | GATCAAAGCGTTGATC ((((((....)))))) | -31.6 | 43.7
14 | GATCAAAGTATTGATC ((((((....)))))) | -29.8 | 42.6
15 | GATCAAAGTGTTGATC ((((((....)))))) | -29.6 | 42.4
16 | GATCAACAGATTGATC ((((((....)))))) | -30.1 | 40.4
17 | GATCAACATTTGATC ((((((...)))))) | -31.1 | 38.2
18 | GATCAACCACTTGATC ((((((....)))))) | -32.6 | 42.3
19 | GATCAACCCATTGATC ((((((....)))))) | -31.8 | 44.8
20 | GATCAACCCTTGATC ((((((...)))))) | -30.4 | 43.6
21 | GATCAACCGGTTGATC ((((((....)))))) | -53.5 | 55.9
22 | GATCAACCTGTTGATC ((((((....)))))) | -41 | 55.2
23 | GATCAACGATTGATC ((((((...)))))) | -19.8 | 36.3
24 | GATCAACGATTTGATC ((((((....)))))) | -24.9 | 39.3

Row | Sequence | folding enthalpy [1] [kcal/mol] | Tm [2] [°C]
25 | GATCAACGGGTTGATC ((((((....)))))) | -36.7 | 56.8
26 | GATCAACGGTTGATC ((((((...)))))) | -40.3 | 44.7
27 | GATCAACGTATTGATC ((((((....)))))) | -26.9 | 44.1
28 | GATCAACGTGTTGATC ((((((....)))))) | -60.2 | 57.4
29 | GATCAACTGATTGATC ((((((....)))))) | -32.3 | 42.7
30 | GATCAACTGGTTGATC ((((((....)))))) | -39.8 | 55.2
31 | GATCAACTTATTGATC ((((((....)))))) | -35.4 | 43
32 | GATCAAGACGTTGATC ((((((....)))))) | -34 | 48.2
33 | GATCAAGACTTGATC ((((((...)))))) | -32.4 | 43.4
34 | GATCAAGACTTTGATC ((((((....)))))) | -35 | 51.7
35 | GATCAAGAGATTGATC ((((((....)))))) | -29.5 | 41.8
36 | GATCAAGATATTGATC ((((((....)))))) | -34.7 | 48.5
37 | GATCAAGCAATTGATC ((((((....)))))) | -34.1 | 48.8
38 | GATCAAGCATTTGATC ((((((....)))))) | -32.7 | 51
39 | GATCAAGCCATTGATC ((((((....)))))) | -48.9 | 50.5
40 | GATCAAGCGTTTGATC ((((((....)))))) | -30.8 | 43.9
41 | GATCAAGCTTTGATC ((((((...)))))) | -29.5 | 43.4
42 | GATCAAGGAAACTCGATC ((((.((....)).)))) | -17.2 | 28.4
43 | GATCAAGGAAACTTGATC (((((((....))))))) | -46.6 | 54
44 | GATCAAGGAATTGATC ((((((....)))))) | -31.8 | 47.6
45 | GATCAAGGCTTTGATC ((((((....)))))) | -42 | 50.1
46 | GATCAAGGTGTTGATC ((((((....)))))) | -31.7 | 46.1
47 | GATCAAGTCATTGATC ((((((....)))))) | -41.8 | 52.3
48 | GATCAATAAATTGATC ((((((....)))))) | -30.7 | 42.8

Row | Sequence | folding enthalpy [1] [kcal/mol] | Tm [2] [°C]
49 | GATCAATACATTGATC ((((((....)))))) | -37.3 | 49.2
50 | GATCAATACGTTGATC ((((((....)))))) | -37.9 | 48
51 | GATCAATACTTTGATC ((((((....)))))) | -39.6 | 48.1
52 | GATCAATAGTTGATC ((((((...)))))) | -26.2 | 40.5
53 | GATCAATATGTTGATC ((((((....)))))) | -38.9 | 49
54 | GATCAATATTTGATC ((((((...)))))) | -27.9 | 41.9
55 | GATCAATATTTTGATC ((((((....)))))) | -35.6 | 45.6
56 | GATCAATCCCTTGATC ((((((....)))))) | -41.6 | 46.7
57 | GATCAATCGTTGATC ((((((...)))))) | -26.8 | 40.4
58 | GATCAATGGCTTGATC ((((((....)))))) | -29 | 42.2
59 | GATCAATGGTTGATC ((((((...)))))) | -26.7 | 41
60 | GATCAATGGTTTGATC ((((((....)))))) | -31.9 | 44.7
61 | GATCAATGTGTTGATC ((((((....)))))) | -35 | 50.4
62 | GATCAATGTTTTGATC ((((((....)))))) | -29.4 | 47
63 | GATCAATTATTTGATC ((((((....)))))) | -38.9 | 45.8
64 | GATCAATTCATTGATC ((((((....)))))) | -50.7 | 53.1
65 | GATCAATTCGTTGATC ((((((....)))))) | -37.8 | 48.6
66 | GATCAATTCTTGATC ((((((...)))))) | -29.1 | 44.8
67 | GATCAATTTATTGATC ((((((....)))))) | -52.4 | 54.2
68 | GATCAATTTCTTGATC ((((((....)))))) | -39.3 | 43.3
69 | GATCACAAGGGTGATC ((((((....)))))) | -36.4 | 55.9
70 | GATCACAATCGTGATC ((((((....)))))) | -38.5 | 56.4
71 | GATCACACGGTGATC ((((((...)))))) | -37.5 | 60.5
72 | GATCACACGTGTGATC ((((((....)))))) | -43.5 | 57.7

Row | Sequence | folding enthalpy [1] [kcal/mol] | Tm [2] [°C]
73 | GATCACACTTGTGATC ((((((....)))))) | -39.4 | 56.4
74 | GATCACAGAAGTGATC ((((((....)))))) | -37.4 | 54.4
75 | GATCACAGTAGTGATC ((((((....)))))) | -40.1 | 59
76 | GATCACAGTGTGATC ((((((...)))))) | -39.9 | 56.6
77 | GATCACATCTGTGATC ((((((....)))))) | -38.7 | 57.9
78 | GATCACATTTGTGATC ((((((....)))))) | -40.8 | 59.3
79 | GATCACCACCGTGATC ((((((....)))))) | -37.3 | 55.5
80 | GATCACCATAGTGATC ((((((....)))))) | -42.2 | 58.5
81 | GATCACCCGGGTGATC ((((((....)))))) | -51.9 | 59
82 | GATCACCCTGGTGATC ((((((....)))))) | -41.1 | 64.1
83 | GATCACCGAAAGGTAATC (((.(((....))).))) | -20.9 | 39.5
84 | GATCACCGATGTGATC ((((((....)))))) | -30.1 | 54.6
85 | GATCACCGGCGTGATC ((((((....)))))) | -37.7 | 54.7
86 | GATCACCGGGGTGATC ((((((....)))))) | -46.5 | 62.7
87 | GATCACCGTCGTGATC ((((((....)))))) | -39 | 55.2
88 | GATCACCTAAGTGATC ((((((....)))))) | -38.9 | 56.4
89 | GATCACCTAGGTGATC ((((((....)))))) | -41.5 | 59.7
90 | GATCACCTCTGTGATC ((((((....)))))) | -42.2 | 55
91 | GATCACCTTCGTGATC ((((((....)))))) | -48.5 | 56.7
92 | GATCACCTTTGTGATC ((((((....)))))) | -42.4 | 55
93 | GATCACGAAAGTGCATC ((((((....))).))) | -21.4 | 42.8
94 | GATCACGAAAGTGTAATC ((((((....)))..))) | -10.3 | 30.1
95 | GATCACGAATGTGATC ((((((....)))))) | -37.5 | 67.7
96 | GATCACGACGGTGATC ((((((....)))))) | -37.8 | 59.8
